In brackets after ≈: the same amount, converted by molar mass.
Assays:
Format in all cases: functional
Staphylococcus aureus [1] = assay: Antibacterial activity against vancomycin-intermediate Staphylococcus aureus isolate 1004 after 24 hrs by modified broth macrodilution method; details: isolate 1004, 24 h
In short: (§1)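 MIC read after 24 h incubation by modified broth macrodilution, validated per CLSI recommendations, against recent clinical MRSA isolates (hospital- and community-acquired, hVISA, VISA, VRSA). Daptomycin tests ran in Mueller-Hinton broth with added calcium.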

Staphylococcus aureus [2] = assay: Antibacterial activity against vancomycin-intermediate Staphylococcus aureus isolate 1005 after 24 hrs by modified broth macrodilution method; details: isolate 1005, 24 h; in short: as §1
Staphylococcus aureus [3] = assay: Antibacterial activity against vancomycin-intermediate Staphylococcus aureus isolate 1006 after 24 hrs by modified broth macrodilution method; details: isolate 1006, 24 h; in short: as §1
Staphylococcus aureus [4] = assay: Antibacterial activity against vancomycin-intermediate Staphylococcus aureus isolate 1984 after 24 hrs by modified broth macrodilution method; details: isolate 1984, 24 h; in short: as §1
Staphylococcus aureus [5] = assay: Antibacterial activity against vancomycin-intermediate Staphylococcus aureus isolate 1007 after 24 hrs by modified broth macrodilution method; details: isolate 1007, 24 h; in short: as §1
Staphylococcus aureus [6] = assay: Antibacterial activity against methicillin-resistant Staphylococcus aureus isolate 2003 after 24 hrs by modified broth macrodilution method; details: isolate 2003, 24 h; in short: as §1
Staphylococcus aureus [7] = assay: Antibacterial activity against hospital-acquired methicillin-resistant Staphylococcus aureus isolate 1743 after 24 hrs by modified broth macrodilution method; details: isolate 1743, 24 h; in short: as §1
Staphylococcus aureus [8] = assay: Antibacterial activity against hospital-acquired methicillin-resistant Staphylococcus aureus isolate 1751 after 24 hrs by modified broth macrodilution method; details: isolate 1751, 24 h; in short: as §1
Staphylococcus aureus [9] = assay: Antibacterial activity against hospital-acquired methicillin-resistant Staphylococcus aureus isolate 1766 after 24 hrs by modified broth macrodilution method; details: isolate 1766, 24 h; in short: as §1
Staphylococcus aureus [10] = assay: Antibacterial activity against hospital-acquired methicillin-resistant Staphylococcus aureus isolate 1776 after 24 hrs by modified broth macrodilution method; details: isolate 1776, 24 h; in short: as §1
Staphylococcus aureus [11] = assay: Antibacterial activity against hospital-acquired methicillin-resistant Staphylococcus aureus isolate 1806 after 24 hrs by modified broth macrodilution method; details: isolate 1806, 24 h; in short: as §1
Staphylococcus aureus [12] = assay: Antibacterial activity against hospital-acquired methicillin-resistant Staphylococcus aureus isolate 1808 after 24 hrs by modified broth macrodilution method; details: isolate 1808, 24 h; in short: as §1
Staphylococcus aureus [13] = assay: Antibacterial activity against hospital-acquired methicillin-resistant Staphylococcus aureus isolate 1838 after 24 hrs by modified broth macrodilution method; details: isolate 1838, 24 h; in short: as §1
Staphylococcus aureus [14] = assay: Antibacterial activity against hospital-acquired methicillin-resistant Staphylococcus aureus isolate 1851 after 24 hrs by modified broth macrodilution method; details: isolate 1851, 24 h; in short: as §1
Staphylococcus aureus [15] = assay: Antibacterial activity against hospital-acquired methicillin-resistant Staphylococcus aureus isolate 1867 after 24 hrs by modified broth macrodilution method; details: isolate 1867, 24 h; in short: as §1
Staphylococcus aureus [16] = assay: Antibacterial activity against community-acquired methicillin-resistant panton-valentine leukocidin-positive Staphylococcus aureus isolate 1468 after 24 hrs by modified broth macrodilution method; details: isolate 1468, 24 h; in short: as §1
Staphylococcus aureus [17] = assay: Antibacterial activity against community-acquired methicillin-resistant panton-valentine leukocidin-positive Staphylococcus aureus isolate 1469 after 24 hrs by modified broth macrodilution method; details: isolate 1469, 24 h; in short: as §1
Staphylococcus aureus [18] = assay: Antibacterial activity against community-acquired methicillin-resistant panton-valentine leukocidin-positive Staphylococcus aureus isolate 815 after 24 hrs by modified broth macrodilution method; details: isolate 815, 24 h; in short: as §1
Staphylococcus aureus [19] = assay: Antibacterial activity against community-acquired methicillin-resistant panton-valentine leukocidin-positive Staphylococcus aureus isolate 950 after 24 hrs by modified broth macrodilution method; details: isolate 950, 24 h; in short: as §1
Staphylococcus aureus [20] = assay: Antibacterial activity against community-acquired methicillin-resistant panton-valentine leukocidin-positive Staphylococcus aureus isolate 1471 after 24 hrs by modified broth macrodilution method; details: isolate 1471, 24 h; in short: as §1
Staphylococcus aureus [21] = assay: Antibacterial activity against community-acquired methicillin-resistant panton-valentine leukocidin-positive Staphylococcus aureus isolate 1472 after 24 hrs by modified broth macrodilution method; details: isolate 1472, 24 h; in short: as §1
Staphylococcus aureus [22] = assay: Antibacterial activity against community-acquired methicillin-resistant panton-valentine leukocidin-positive Staphylococcus aureus isolate 593 after 24 hrs by modified broth macrodilution method; details: isolate 593, 24 h; in short: as §1
Staphylococcus aureus [23] = assay: Antibacterial activity against community-acquired methicillin-resistant panton-valentine leukocidin-positive Staphylococcus aureus isolate 693 after 24 hrs by modified broth macrodilution method; details: isolate 693, 24 h; in short: as §1
Staphylococcus aureus [24] = assay: Antibacterial activity against community-acquired methicillin-resistant panton-valentine leukocidin-positive Staphylococcus aureus isolate 813 after 24 hrs by modified broth macrodilution method; details: isolate 813, 24 h; in short: as §1
Staphylococcus aureus [25] = assay: Antibacterial activity against community-acquired methicillin-resistant panton-valentine leukocidin-negative Staphylococcus aureus isolate 1470 after 24 hrs by modified broth macrodilution method; details: isolate 1470, 24 h; in short: as §1
Staphylococcus aureus [26] = assay: Antibacterial activity against vancomycin-resistant Staphylococcus aureus isolate 510 after 24 hrs by modified broth macrodilution method; details: isolate 510, 24 h; in short: as §1

Compound: CCCCCCCCCC(=O)N[C@@H](Cc1c[nH]c2ccccc12)C(=O)N[C@H](CC(N)=O)C(=O)N[C@@H](CC(=O)O)C(=O)N[C@@H]1C(=O)NCC(=O)N[C@@H](CCCN)C(=O)N[C@@H](CC(=O)O)C(=O)N[C@H](C)C(=O)N[C@@H](CC(=O)O)C(=O)NCC(=O)N[C@H](CO)C(=O)N[C@@H]([C@H](C)CC(=O)O)C(=O)N[C@@H](CC(=O)c2ccccc2N)C(=O)O[C@@H]1C
- MIC (Staphylococcus aureus [1]): 0.5 µg/mL (≈ 0.309 µM)
- MIC (Staphylococcus aureus [2]): 1 µg/mL (≈ 0.617 µM)
- MIC (Staphylococcus aureus [3]): 2 µg/mL (≈ 1.23 µM)
- MIC (Staphylococcus aureus [4]): 2 µg/mL (≈ 1.23 µM)
- MIC (Staphylococcus aureus [5]): 2 µg/mL (≈ 1.23 µM)
- MIC (Staphylococcus aureus [6]): 0.5 µg/mL (≈ 0.309 µM)
- MIC (Staphylococcus aureus [7]): 0.25 µg/mL (≈ 0.154 µM)
- MIC (Staphylococcus aureus [8]): 0.5 µg/mL (≈ 0.309 µM)
- MIC (Staphylococcus aureus [9]): 1 µg/mL (≈ 0.617 µM)
- MIC (Staphylococcus aureus [10]): 0.5 µg/mL (≈ 0.309 µM)
- MIC (Staphylococcus aureus [11]): 0.5 µg/mL (≈ 0.309 µM)
- MIC (Staphylococcus aureus [12]): 0.5 µg/mL (≈ 0.309 µM)
- MIC (Staphylococcus aureus [13]): 0.5 µg/mL (≈ 0.309 µM)
- MIC (Staphylococcus aureus [14]): 0.5 µg/mL (≈ 0.309 µM)
- MIC (Staphylococcus aureus [15]): 0.5 µg/mL (≈ 0.309 µM)
- MIC (Staphylococcus aureus [16]): 1 µg/mL (≈ 0.617 µM)
- MIC (Staphylococcus aureus [17]): 0.5 µg/mL (≈ 0.309 µM)
- MIC (Staphylococcus aureus [18]): 0.5 µg/mL (≈ 0.309 µM)
- MIC (Staphylococcus aureus [19]): 0.25 µg/mL (≈ 0.154 µM)
- MIC (Staphylococcus aureus [20]): 0.5 µg/mL (≈ 0.309 µM)
- MIC (Staphylococcus aureus [21]): 0.5 µg/mL (≈ 0.309 µM)
- MIC (Staphylococcus aureus [22]): 0.5 µg/mL (≈ 0.309 µM)
- MIC (Staphylococcus aureus [23]): 0.5 µg/mL (≈ 0.309 µM)
- MIC (Staphylococcus aureus [24]): 0.5 µg/mL (≈ 0.309 µM)
- MIC (Staphylococcus aureus [25]): 0.5 µg/mL (≈ 0.309 µM)
- MIC (Staphylococcus aureus [26]): 0.5 µg/mL (≈ 0.309 µM)

Source: ChEMBL document CHEMBL1255424, “Antistaphylococcal activity of ACHN-490 tested alone and in combination with other agents by time-kill assay” (2010)
